# Data from ChEMBL document CHEMBL1153560, “In vitro activities of doripenem and six comparator drugs against 423 aerobic and anaerobic bacterial isolates from infected diabetic foot wounds” (2008).
# Experiments:
# Assay type in all cases: functional
# [1] = system: Parabacteroides distasonis; assay: Antibacterial activity against Parabacteroides distasonis isolated from patient with diabetic foot infection assessed as percent resistant isolates after 44 to 48 hrs by agar dilution method
# Method in brief: (§1)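 Agar dilution per CLSI M11-A7. Twofold drug dilutions made on the test day and added to molten agar. Replicator-applied inoculum of 10^5 CFU/spot. Drug-free control plates inoculated before and after each drug set. Incubation at 37°C for 44 to 48 h, anaerobic chamber. MIC taken as the lowest concentration giving no growth or a marked change in growth versus controls.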
# Bacteroides caccae [2] = assay: Antibacterial activity against Bacteroides caccae isolated from patient with diabetic foot infection after 44 to 48 hrs by agar dilution method
# Method in brief: (§2)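 CLSI M11-A7 agar dilution: serial twofold drug dilutions made on the test day and added to molten agar. Spots of 10^5 CFU were applied by replicator, with drug-free control plates inoculated before and after each set. Incubation was 44 to 48 h at 37°C in an anaerobic chamber. MIC was the lowest concentration giving no growth or a marked change in growth versus controls.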
# [3] = system: Porphyromonas asaccharolytica; assay: Antibacterial activity against Porphyromonas asaccharolyticus isolated from patient with diabetic foot infection after 44 to 48 hrs by agar dilution method; method in brief: as §2
# Parabacteroides merdae [4] = assay: Antibacterial activity against Parabacteroides merdae isolated from patient with diabetic foot infection after 44 to 48 hrs by agar dilution method; method in brief: as §2
# Parabacteroides merdae [5] = assay: Antibacterial activity against Parabacteroides merdae isolated from patient with diabetic foot infection assessed as percent resistant isolates after 44 to 48 hrs by agar dilution method; method in brief: as §1
# Bacteroides fragilis [6] = assay: Antibacterial activity against Bacteroides fragilis isolated from patient with diabetic foot infection assessed as percent resistant isolates after 44 to 48 hrs by agar dilution method; method in brief: as §1
# Cutibacterium acnes = assay: Antibacterial activity against Propionibacterium acnes isolated from patient with diabetic foot infection after 44 to 48 hrs by agar dilution method; method in brief: as §2
# [7] = system: Peptoniphilus asaccharolyticus; assay: Antibacterial activity against Peptoniphilus asaccharolyticus isolated from patient with diabetic foot infection assessed as percent resistant isolates after 44 to 48 hrs by agar dilution method; method in brief: as §1
# Clostridium cadaveris [8] = assay: Antibacterial activity against Clostridium cadaveris isolated from patient with diabetic foot infection assessed as percent resistant isolates after 44 to 48 hrs by agar dilution method; method in brief: as §1
# Bacteroides uniformis [9] = assay: Antibacterial activity against Bacteroides uniformis isolated from patient with diabetic foot infection assessed as percent resistant isolates after 44 to 48 hrs by agar dilution method; method in brief: as §1
# [10] = system: Bacteroides thetaiotaomicron; assay: Antibacterial activity against Bacteroides thetaiotaomicron isolated from patient with diabetic foot infection after 44 to 48 hrs by agar dilution method; method in brief: as §2
# [11] = system: Clostridium malenominatum; assay: Antibacterial activity against Clostridium malenominatum isolated from patient with diabetic foot infection assessed as percent resistant isolates after 44 to 48 hrs by agar dilution method; method in brief: as §1
# Bacteroides ovatus [12] = assay: Antibacterial activity against Bacteroides ovatus isolated from patient with diabetic foot infection assessed as percent resistant isolates after 44 to 48 hrs by agar dilution method; method in brief: as §1
# [Clostridium] innocuum = Antibacterial activity against Clostridium innocuum isolated from patient with diabetic foot infection after 44 to 48 hrs by agar dilution method; method in brief: as §2
# Finegoldia magna [13] = assay: Antibacterial activity against Finegoldia magna isolated from patient with diabetic foot infection after 44 to 48 hrs by agar dilution method; method in brief: as §2
# Prevotella bivia [14] = assay: Antibacterial activity against Prevotella bivia isolated from patient with diabetic foot infection assessed as percent resistant isolates after 44 to 48 hrs by agar dilution method; method in brief: as §1
# Clostridium cadaveris [15] = assay: Antibacterial activity against Clostridium cadaveris isolated from patient with diabetic foot infection after 44 to 48 hrs by agar dilution method; method in brief: as §2
# Bacteroides ovatus [16] = assay: Antibacterial activity against Bacteroides ovatus isolated from patient with diabetic foot infection after 44 to 48 hrs by agar dilution method; method in brief: as §2
# [17] = system: Peptoniphilus asaccharolyticus; assay: Antibacterial activity against Peptoniphilus asaccharolyticus isolated from patient with diabetic foot infection after 44 to 48 hrs by agar dilution method; method in brief: as §2
# Prevotella bivia [18] = assay: Antibacterial activity against Prevotella bivia isolated from patient with diabetic foot infection after 44 to 48 hrs by agar dilution method; method in brief: as §2
# [19] = system: Anaerocolumna aminovalerica; assay: Antibacterial activity against Clostridium aminovalericum isolated from patient with diabetic foot infection after 44 to 48 hrs by agar dilution method; method in brief: as §2
# Anaerococcus tetradius = assay: Antibacterial activity against Anaerococcus tetradius isolated from patient with diabetic foot infection after 44 to 48 hrs by agar dilution method; method in brief: as §2
# Parvimonas micra [20] = assay: Antibacterial activity against Peptostreptococcus micros isolated from patient with diabetic foot infection after 44 to 48 hrs by agar dilution method; method in brief: as §2
# [21] = system: Peptostreptococcus anaerobius; assay: Antibacterial activity against Peptostreptococcus anaerobius isolated from patient with diabetic foot infection after 44 to 48 hrs by agar dilution method; method in brief: as §2
# Phocaeicola vulgatus = assay: Antibacterial activity against Bacteroides vulgatus isolated from patient with diabetic foot infection after 44 to 48 hrs by agar dilution method; method in brief: as §2
# [22] = system: Anaerocolumna aminovalerica; assay: Antibacterial activity against Clostridium aminovalericum isolated from patient with diabetic foot infection assessed as percent resistant isolates after 44 to 48 hrs by agar dilution method; method in brief: as §1
# Clostridium perfringens = assay: Antibacterial activity against Clostridium perfringens isolated from patient with diabetic foot infection after 44 to 48 hrs by agar dilution method; method in brief: as §1
# Parvimonas micra [23] = assay: Antibacterial activity against Peptostreptococcus micros isolated from patient with diabetic foot infection assessed as percent resistant isolates after 44 to 48 hrs by agar dilution method; method in brief: as §1
# Bacteroides caccae [24] = assay: Antibacterial activity against Bacteroides caccae isolated from patient with diabetic foot infection assessed as percent resistant isolates after 44 to 48 hrs by agar dilution method; method in brief: as §1
# Porphyromonas somerae = assay: Antibacterial activity against Porphyromonas somerae isolated from patient with diabetic foot infection assessed as percent resistant isolates after 44 to 48 hrs by agar dilution method; method in brief: as §1
# [25] = system: Peptostreptococcus anaerobius; assay: Antibacterial activity against Peptostreptococcus anaerobius isolated from patient with diabetic foot infection assessed as percent resistant isolates after 44 to 48 hrs by agar dilution method; method in brief: as §1
# Bacteroides uniformis [26] = assay: Antibacterial activity against Bacteroides uniformis isolated from patient with diabetic foot infection after 44 to 48 hrs by agar dilution method; method in brief: as §2
# Lacrimispora sphenoides = assay: Antibacterial activity against Clostridium sphenoides isolated from patient with diabetic foot infection after 44 to 48 hrs by agar dilution method; method in brief: as §2
# Anaerococcus prevotii [27] = assay: Antibacterial activity against Anaerococcus prevotii isolated from patient with diabetic foot infection after 44 to 48 hrs by agar dilution method; method in brief: as §2
# Finegoldia magna [28] = assay: Antibacterial activity against Finegoldia magna isolated from patient with diabetic foot infection assessed as percent resistant isolates after 44 to 48 hrs by agar dilution method; method in brief: as §1
# Anaerococcus prevotii [29] = assay: Antibacterial activity against Anaerococcus prevotii isolated from patient with diabetic foot infection assessed as percent resistant isolates after 44 to 48 hrs by agar dilution method; method in brief: as §1
# Bacteroides fragilis [30] = assay: Antibacterial activity against Bacteroides fragilis isolated from patient with diabetic foot infection after 44 to 48 hrs by agar dilution method; method in brief: as §2
structure (smiles),measurement,setting,value
C[C@@H](O)[C@H]1C(=O)N2C(C(=O)O)=C(S[C@@H]3CN[C@H](C(=O)N(C)C)C3)[C@H](C)[C@H]12 [MEROPENEM],Activity,[1],0%
same,MIC50,Bacteroides caccae [2],0.25 µg/mL
same,MIC90,Bacteroides caccae [2],1 µg/mL
same,MIC50,[3],≤ 0.015 µg/mL
same,MIC90,[3],≤ 0.015 µg/mL
same,MIC50,Parabacteroides merdae [4],0.25 µg/mL
same,MIC90,Parabacteroides merdae [4],1 µg/mL
same,Activity,Parabacteroides merdae [5],0%
same,Activity,Bacteroides fragilis [6],0%
same,MIC50,Cutibacterium acnes,0.125 µg/mL
same,MIC90,Cutibacterium acnes,0.25 µg/mL
same,Activity,[7],0%
same,Activity,Clostridium cadaveris [8],0%
same,Activity,Bacteroides uniformis [9],0%
same,MIC50,[10],0.25 µg/mL
same,MIC90,[10],1 µg/mL
same,Activity,[11],0%
same,Activity,Bacteroides ovatus [12],0%
same,MIC50,[Clostridium] innocuum,0.06 µg/mL
same,MIC90,[Clostridium] innocuum,1 µg/mL
same,MIC50,Finegoldia magna [13],0.06 µg/mL
same,MIC90,Finegoldia magna [13],0.125 µg/mL
same,Activity,Prevotella bivia [14],0%
same,MIC50,Clostridium cadaveris [15],0.06 µg/mL
same,MIC90,Clostridium cadaveris [15],1 µg/mL
same,MIC50,Bacteroides ovatus [16],0.25 µg/mL
same,MIC90,Bacteroides ovatus [16],1 µg/mL
same,MIC50,[17],≤ 0.015 µg/mL
same,MIC90,[17],0.125 µg/mL
same,MIC50,Prevotella bivia [18],0.06 µg/mL
same,MIC90,Prevotella bivia [18],0.125 µg/mL
same,MIC50,[19],0.06 µg/mL
same,MIC90,[19],1 µg/mL
same,MIC50,Anaerococcus tetradius,0.03 µg/mL
same,MIC90,Anaerococcus tetradius,0.125 µg/mL
same,MIC50,Parvimonas micra [20],0.125 µg/mL
same,MIC90,Parvimonas micra [20],0.25 µg/mL
same,MIC50,[21],0.125 µg/mL
same,MIC90,[21],0.25 µg/mL
same,MIC50,Phocaeicola vulgatus,0.25 µg/mL
same,MIC90,Phocaeicola vulgatus,1 µg/mL
same,Activity,[22],0%
same,MIC50,Clostridium perfringens,≤ 0.015 µg/mL
same,MIC90,Clostridium perfringens,≤ 0.015 µg/mL
same,Activity,Parvimonas micra [23],0%
same,Activity,Bacteroides caccae [24],0%
same,Activity,Porphyromonas somerae,0%
same,Activity,[25],0%
same,MIC50,Bacteroides uniformis [26],0.25 µg/mL
same,MIC90,Bacteroides uniformis [26],1 µg/mL
same,MIC50,Lacrimispora sphenoides,0.06 µg/mL
same,MIC90,Lacrimispora sphenoides,1 µg/mL
same,MIC50,Anaerococcus prevotii [27],0.03 µg/mL
same,MIC90,Anaerococcus prevotii [27],0.125 µg/mL
same,Activity,Finegoldia magna [28],0%
same,Activity,Anaerococcus prevotii [29],0%
same,MIC50,Bacteroides fragilis [30],0.125 µg/mL
same,MIC90,Bacteroides fragilis [30],0.25 µg/mL
Cc1ncc([N+](=O)[O-])n1CCO [METRONIDAZOLE],Activity,[1],0%
same,MIC50,Bacteroides caccae [2],0.5 µg/mL
same,MIC90,Bacteroides caccae [2],1 µg/mL
same,MIC50,[3],0.05 µg/mL
same,MIC90,[3],0.25 µg/mL
same,MIC50,Parabacteroides merdae [4],0.5 µg/mL
same,MIC90,Parabacteroides merdae [4],1 µg/mL
same,Activity,Parabacteroides merdae [5],0%
same,Activity,Bacteroides fragilis [6],0%
same,MIC50,Cutibacterium acnes,> 32 µg/mL
same,MIC90,Cutibacterium acnes,> 32 µg/mL
same,Activity,[7],0%
same,Activity,Clostridium cadaveris [8],0%
same,Activity,Bacteroides uniformis [9],0%
same,MIC50,[10],0.5 µg/mL
same,MIC90,[10],1 µg/mL
same,Activity,[11],0%
same,Activity,Bacteroides ovatus [12],0%
same,MIC50,[Clostridium] innocuum,0.125 µg/mL
same,MIC90,[Clostridium] innocuum,0.25 µg/mL
same,MIC50,Finegoldia magna [13],0.5 µg/mL
same,MIC90,Finegoldia magna [13],1 µg/mL
same,Activity,Prevotella bivia [14],0%
same,MIC50,Clostridium cadaveris [15],0.125 µg/mL
same,MIC90,Clostridium cadaveris [15],0.25 µg/mL
same,MIC50,Bacteroides ovatus [16],0.5 µg/mL
same,MIC90,Bacteroides ovatus [16],1 µg/mL
same,MIC50,[17],0.5 µg/mL
same,MIC90,[17],2 µg/mL
same,MIC50,Prevotella bivia [18],4 µg/mL
same,MIC90,Prevotella bivia [18],4 µg/mL
same,MIC50,[19],0.125 µg/mL
same,MIC90,[19],0.25 µg/mL
same,MIC50,Anaerococcus tetradius,0.5 µg/mL
same,MIC90,Anaerococcus tetradius,1 µg/mL
same,MIC50,Parvimonas micra [20],0.25 µg/mL
same,MIC90,Parvimonas micra [20],1 µg/mL
same,MIC50,[21],0.25 µg/mL
same,MIC90,[21],1 µg/mL
same,MIC50,Phocaeicola vulgatus,0.5 µg/mL
same,MIC90,Phocaeicola vulgatus,1 µg/mL
same,Activity,[22],0%
same,MIC50,Clostridium perfringens,1 µg/mL
same,MIC90,Clostridium perfringens,1 µg/mL
same,Activity,Parvimonas micra [23],0%
same,Activity,Bacteroides caccae [24],0%
same,Activity,Porphyromonas somerae,0%
same,Activity,[25],0%
same,MIC50,Bacteroides uniformis [26],0.5 µg/mL
same,MIC90,Bacteroides uniformis [26],1 µg/mL
same,MIC50,Lacrimispora sphenoides,0.125 µg/mL
same,MIC90,Lacrimispora sphenoides,0.25 µg/mL
same,MIC50,Anaerococcus prevotii [27],0.5 µg/mL
same,MIC90,Anaerococcus prevotii [27],1 µg/mL
same,Activity,Finegoldia magna [28],0%
same,Activity,Anaerococcus prevotii [29],0%
same,MIC50,Bacteroides fragilis [30],0.5 µg/mL
same,MIC90,Bacteroides fragilis [30],1 µg/mL
